Assay [1] concerns A549. Description: Induction of cell death in human A549 cells assessed as stabilization of p53 at 0.025 to 0.5 uM after 24 hrs by immunoblot assay. The format is functional, cell-based.
Assay [2] concerns A549. Briefly: Induction of cell death in human A549 cells assessed as accumulation of poly-ubiquitinated proteins at 0.025 to 0.5 uM after 24 hrs by immunoblot assay. The class given is functional, cell-based.
Assay [3] concerns the target T1, Ubl carboxyl-terminal hydrolase 18 (Homo sapiens) (UniProt Q9UMW8).
T1 sequence (whole entry): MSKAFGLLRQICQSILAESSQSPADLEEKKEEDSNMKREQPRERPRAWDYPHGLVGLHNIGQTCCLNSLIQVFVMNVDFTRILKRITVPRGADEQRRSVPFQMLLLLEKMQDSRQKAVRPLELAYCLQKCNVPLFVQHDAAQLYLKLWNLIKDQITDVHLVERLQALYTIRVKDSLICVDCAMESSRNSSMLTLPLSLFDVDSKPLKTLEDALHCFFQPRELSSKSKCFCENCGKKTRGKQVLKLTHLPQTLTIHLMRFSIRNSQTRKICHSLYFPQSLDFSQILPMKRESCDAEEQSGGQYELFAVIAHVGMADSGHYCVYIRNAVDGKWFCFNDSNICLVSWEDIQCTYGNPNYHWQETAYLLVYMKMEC
Description: Inhibition of USP18 (unknown origin) expressed in human A549 cells coexpressing ISG15-GFP assessed as reduction in free GFP at 25 to 100 nM after 24 hrs by immunoblot assay.

The test system of assay [4] is A549. Description: Induction of cell death in human A549 cells assessed as accumulation of Noxa at 0.025 to 0.1 uM after 24 hrs by immunoblot assay. The format is functional, cell-based.
The target in assay [5] is Ubiquitin carboxyl-terminal hydrolase isozyme L1 (Homo sapiens) (UniProt P09936). Description: Inhibition of GST-tagged recombinant full-length UCHL1 (unknown origin) expressed in bacteria using Ub-AMC as substrate preincubated for 30 mins before substrate addition measured after 60 mins by fluorescence assay. An outline of the steps:
(§1)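 Purified isopeptidase activity was measured with ubiquitin-AMC as fluorogenic substrate; IC50 was derived from inhibition.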

Assay [6] relates to U-87 MG. Description: Induction of necrosis in human U87MG cells at 0.6 to 10 uM after 24 hrs by trypan blue assay. The class given is functional, cell-based. Conditions: U-87MG ATCC. An outline of the steps:
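U87MG cells treated 24 h at the indicated concentrations. Death scored as percent trypan blue-positive cells. Caspase activity measured in parallel with a rhodamine 110 bis-(N-Z-DEVD amide) fluorogenic substrate and read in relative fluorescence units.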

Assay [7] deals with A549. Briefly: Induction of cell death in human A549 cells assessed as accumulation of poly-ubiquitinated proteins at 1 to 5 uM after 24 hrs by immunoblot assay. The format is functional, cell-based.
The subject of assay [8] is A549. Description: Induction of cell death in human A549 cells assessed as stabilization of p53 at 1 to 5 uM after 24 hrs by immunoblot assay. The class given is functional, cell-based.
Assay [9] is described as follows: Cytotoxicity against human U87MG cells after 48 hrs by resazurin assay. The format is functional, cell-based, U-87MG ATCC. The conditions noted are these: U-87 MG. A digest of the protocol: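 U87MG glioblastoma cells treated with compounds; viability read by resazurin 48 h after treatment. IC50 from triplicate experiments, reported as mean and s.d.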
The target in assay [10] is T1, Ubl carboxyl-terminal hydrolase 18 (Homo sapiens). Description: Inhibition of USP18 (unknown origin) expressed in human A549 cells coexpressing ISG15-GFP assessed as reduction in free GFP at 1 to 5 uM after 24 hrs by immunoblot assay. The class given is cell-based.
Assay [11] has as its target T2, Ubiquitin carboxyl-terminal hydrolase 2 (Homo sapiens, UniProt O75604).
T2 sequence (O75604 whole entry): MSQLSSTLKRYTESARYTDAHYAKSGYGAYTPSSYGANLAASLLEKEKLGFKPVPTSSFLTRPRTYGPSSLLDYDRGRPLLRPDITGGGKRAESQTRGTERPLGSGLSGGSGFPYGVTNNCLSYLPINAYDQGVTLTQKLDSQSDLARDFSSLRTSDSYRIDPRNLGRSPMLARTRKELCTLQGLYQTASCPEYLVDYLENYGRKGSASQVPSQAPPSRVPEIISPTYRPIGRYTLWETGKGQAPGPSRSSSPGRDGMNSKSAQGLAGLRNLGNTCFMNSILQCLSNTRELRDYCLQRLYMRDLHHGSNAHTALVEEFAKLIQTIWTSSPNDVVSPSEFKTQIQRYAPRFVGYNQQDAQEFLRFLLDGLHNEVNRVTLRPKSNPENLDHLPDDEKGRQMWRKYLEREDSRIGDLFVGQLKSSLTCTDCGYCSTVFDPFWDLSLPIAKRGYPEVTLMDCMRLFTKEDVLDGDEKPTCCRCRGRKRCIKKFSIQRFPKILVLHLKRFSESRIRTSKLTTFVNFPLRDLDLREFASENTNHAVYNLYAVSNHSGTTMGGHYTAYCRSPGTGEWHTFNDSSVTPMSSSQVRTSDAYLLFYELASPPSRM
Briefly: Inhibition of USP2 catalytic domain (unknown origin) expressed in bacteria using Ub-AMC as substrate preincubated for 30 mins before substrate addition measured after 60 mins by fluorescence assay. A digest of the protocol:
as §1

For assay [12], the target named is T3, Ubiquitin carboxyl-terminal hydrolase isozyme L5 (Homo sapiens, UniProt Q9Y5K5).
T3 sequence (Q9Y5K5 whole entry): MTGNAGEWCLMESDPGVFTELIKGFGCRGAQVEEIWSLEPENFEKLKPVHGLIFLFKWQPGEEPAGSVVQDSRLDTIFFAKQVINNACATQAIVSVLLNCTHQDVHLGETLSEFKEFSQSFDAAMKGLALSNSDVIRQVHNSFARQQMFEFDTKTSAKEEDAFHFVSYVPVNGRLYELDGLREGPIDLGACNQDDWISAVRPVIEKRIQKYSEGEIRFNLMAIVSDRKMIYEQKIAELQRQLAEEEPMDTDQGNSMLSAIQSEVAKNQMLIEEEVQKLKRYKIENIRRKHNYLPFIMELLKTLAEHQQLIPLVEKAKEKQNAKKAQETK
Description: Inhibition of GST-tagged UCHL5 (unknown origin) using Ub-AMC as substrate preincubated for 30 mins before substrate addition measured after 60 mins by fluorescence assay. A digest of the protocol: as §1

Assay [13] has as its target T4, Ubl carboxyl-terminal hydrolase 18 (Homo sapiens, UniProt Q9UMW8).
T4 sequence (Q9UMW8 whole entry): T1 sequence (whole entry)
Description: Inhibition of recombinant human USP18 (16 to 372 aa) expressed in Sf9 cells using ISG15-AMC as substrate preincubated for 30 mins before substrate addition measured after 60 mins by fluorescence assay.

In assay [14] the test system is T98G. Briefly: Induction of necrosis in human T98G cells at 0.6 to 10 uM after 24 hrs by trypan blue assay. The format is functional, cell-based. An outline of the steps:
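T98G cells exposed 24 h to the listed concentrations. Cell death was scored as percent of trypan blue-positive cells.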

Assay [15] concerns U-87 MG. Briefly: Induction of apoptosis in human U87MG cells assessed as caspase activation at 0.6 to 10 uM after 24 hrs by rhodamine-based fluorescence assay. The class given is functional, cell-based. The conditions noted are these: U-87MG ATCC. An outline of the steps: (§2)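 U87MG or T98G cells exposed 24 h to the listed concentrations. Caspase activity was read as relative fluorescence units from the rhodamine 110 bis-(N-Z-L-aspartyl-L-glutamyl-L-valyl-aspartic acid amide) fluorogenic substrate.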

For assay [16], the system named is T98G. Briefly: Induction of apoptosis in human T98G cells assessed as caspase activation at 0.6 to 10 uM after 24 hrs by rhodamine-based fluorescence assay. The format is functional, cell-based. An outline of the steps:
as §2

Assay [17] relates to U-87MG ATCC. Description: Induction of cell death in human U87MG cells at 4.2 to 18.4 uM after 24 hrs by trypan blue assay in presence of zVAD-fmk. The format is functional, cell-based.

The values below come from ChEMBL document CHEMBL3407395, “Synthesis, characterization, and optimization for in vivo delivery of a nonselective isopeptidase inhibitor as new antineoplastic agent” (J Med Chem, 2015).

The source made the active and inactive calls. The rule behind the calls is not given here.

Sequence of Ubiquitin carboxyl-terminal hydrolase isozyme L1 (Homo sapiens) (P09936 whole entry, looked up): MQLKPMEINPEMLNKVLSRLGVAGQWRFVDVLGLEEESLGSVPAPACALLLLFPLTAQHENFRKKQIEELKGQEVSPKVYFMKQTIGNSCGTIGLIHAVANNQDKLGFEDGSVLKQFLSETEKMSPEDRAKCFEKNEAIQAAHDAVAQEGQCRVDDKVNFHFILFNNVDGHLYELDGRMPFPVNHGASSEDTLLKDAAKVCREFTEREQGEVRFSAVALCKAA

As to `CC(C)C[C@H](NC(=O)[C@H](Cc1ccccc1)NC(=O)c1cnccn1)B(O)O`, the outcome in assay [1], in assay [2] and in assay [4] was Active. Moreover, in [3], the inhibition entry is “inactive”.

In the case of `O=C1/C(=C/c2ccc([N+](=O)[O-])cc2)CS(=O)(=O)C/C1=C\c1ccc([N+](=O)[O-])cc1`, the inhibition result in assay [5] is “inactive”. Besides, the result in assay [6], in [7] and in [8] was Active. For the same molecule, the IC50 came out at 0.77 µM in [9], 32.6 µM in [11], 13.6 µM in [12] and 33.2 µM in assay [13]. In addition, in assay [10], the inhibition entry is “Active”.

Take `COc1ccc(/C=C2\CS(=O)(=O)C/C(=C\c3ccc([N+](=O)[O-])cc3)C2=O)cc1`: inhibition in assay [9] was half-maximal at 2.09 µM (IC50).

`O=C1/C(=C/c2ccc(O)cc2)CS(=O)(=O)C/C1=C\c1ccc([N+](=O)[O-])cc1`: the IC50 in [9] was 2.17 µM.

In the case of `Cc1ccc(/C=C2\CS(=O)(=O)C/C(=C\c3ccc([N+](=O)[O-])cc3)C2=O)cc1`, in assay [9], it took 1.39 µM to reach half-maximal inhibition (IC50).

With `O=C1/C(=C/c2cccc([N+](=O)[O-])c2)CS(=O)(=O)C/C1=C\c1cccc([N+](=O)[O-])c1`, inhibition in [9] was half-maximal at 0.76 µM (IC50).

Turning to `N#Cc1ccc(/C=C2\CS(=O)(=O)C/C(=C\c3ccc(C#N)cc3)C2=O)cc1`, the IC50 in assay [9] was found to be 1.35 µM.

For `O=C1/C(=C/c2ccc([N+](=O)[O-])cc2)CNC/C1=C\c1ccc([N+](=O)[O-])cc1`, it took 7.15 µM to reach half-maximal inhibition in [9] (IC50).

`O=C1/C(=C/c2ccc(O)cc2)CS(=O)(=O)C/C1=C\c1ccc(O)cc1`: in assay [9], half-maximal inhibition (IC50) required 6.73 µM.

In assay [9], `O=C1/C(=C/c2ccc(Oc3ccccc3)cc2)CS(=O)(=O)C/C1=C\c1ccc(Oc2ccccc2)cc1` came in with an IC50 of 2.94 µM.

In turn, `O=C1/C(=C/c2ccc([N+](=O)[O-])cc2)CSC/C1=C\c1ccc([N+](=O)[O-])cc1` gave an IC50 in assay [9] of 11.6 µM.

In [9], `COc1ccc(/C=C2\CS(=O)(=O)C/C(=C\c3ccc(OC)cc3)C2=O)cc1` gave a half-maximal inhibitory concentration (IC50) of 3.57 µM.

As for `COc1ccc(/C=C2\CS(=O)(=O)C/C(=C\c3ccc(OC)c([N+](=O)[O-])c3)C2=O)cc1[N+](=O)[O-]`, in [9], 1.14 µM corresponded to half-maximal inhibition (IC50).

Consider `Cc1ccc(/C=C2\CS(=O)(=O)C/C(=C\c3ccc(C)cc3)C2=O)cc1`, for which the outcome in assay [14], in [15], in assay [6], in assay [16] and in assay [17] was Active. The molecule also registered an IC50 in [9] of 4.74 µM.

Turning to `CCOC(=O)C1C/C(=C\c2ccc([N+](=O)[O-])cc2)C(=O)/C(=C/c2ccc([N+](=O)[O-])cc2)C1` (stereo not drawn), in [9], the IC50 was 2.47 µM.

Regarding `O=C1/C(=C/c2ccccc2)CS(=O)(=O)C/C1=C\c1ccccc1`, in assay [9], inhibition was half-maximal at 5.11 µM (IC50).

Molecule `O=C1/C(=C/c2ccc([N+](=O)[O-])cc2)CC2(C/C1=C\c1ccc([N+](=O)[O-])cc1)OCCO2` yielded an IC50 in assay [9] of 15.3 µM.

With `O=C1/C(=C/c2ccc([N+](=O)[O-])cc2)C[S+]([O-])C/C1=C\c1ccc([N+](=O)[O-])cc1` (stereo not drawn), the outcome in assay [6] was Active. For the same molecule, the IC50 in assay [9] was 1.79 µM.

For the molecule `O=C1/C(=C/c2ccc([N+](=O)[O-])cc2)CCC/C1=C\c1ccc([N+](=O)[O-])cc1`, the IC50 in [9] was 27.5 µM.

`O=C1/C(=C/c2ccc(F)cc2)CS(=O)(=O)C/C1=C\c1ccc(F)cc1` returned an IC50 in assay [9] of 2.21 µM.

Take `O=C1/C(=C/c2ccc([N+](=O)[O-])cc2)COC/C1=C\c1ccc([N+](=O)[O-])cc1`: 50.1 µM corresponded to half-maximal inhibition in [9] (IC50).
